Screening data as filed in PubChem.
This is a sample that favours compounds with a hit; in the whole collection about 1.3% have one here.
S1P3 antagonist – S1P3 (human) receptor antagonism; AID 485; CHO S1P3 NFAT-BLA reporter, FRET fluorescence, antagonist mode; Q99500; inhibition, % at 4.98 µM; 170,000 tested, 0.27% active;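 active means inhibition above the plate cutoff, the mean inhibition of test wells on that plate plus 3 SD, cut at about 28% in these data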;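 further: cells challenged with S1P at its EC80 of 0.8 µM; blue over green emission ratio from cleaved BLA substrate after 4 h stimulation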
S1P4 ag – agonists of human S1P4 receptor. O95977. S1P4-expressing cell line, agonist reporter assay. activation, % at 4.98 µM. 220,000 tested, 0.35% active. AID 1509; in the data active means activation above about 11%
Target sequence (O95977 whole entry, looked up): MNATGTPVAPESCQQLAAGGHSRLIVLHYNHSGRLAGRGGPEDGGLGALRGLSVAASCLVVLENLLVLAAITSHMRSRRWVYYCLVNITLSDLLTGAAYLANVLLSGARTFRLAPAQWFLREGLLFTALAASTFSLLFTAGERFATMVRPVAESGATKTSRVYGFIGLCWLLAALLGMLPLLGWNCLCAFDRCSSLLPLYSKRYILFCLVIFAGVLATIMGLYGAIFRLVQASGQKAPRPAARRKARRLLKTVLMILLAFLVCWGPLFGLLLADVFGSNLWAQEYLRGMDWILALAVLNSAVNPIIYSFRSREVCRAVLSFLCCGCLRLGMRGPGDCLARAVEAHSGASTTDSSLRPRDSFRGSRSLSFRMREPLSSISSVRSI
S1P4 antagonist – blocks the human S1P4 receptor. S1P4-expressing cells, antagonist mode, reporter read-out. AID 1510. inhibition, % at 4.98 µM. 220,000 tested, 0.26% active; in the data active means inhibition above about 29%
Tb hexokinase – blocks Trypanosoma brucei hexokinase 1 activity; recombinant TbHK1, G6PDH-coupled NADH A340; inhibition, % at 10 µM; 220,000 tested, 0.11% active; AID 1430;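 active means inhibition of 50% or more in the single-dose primary screen; inactive means inhibition below 50%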
Calb biofilm kill – mixtures killing C. albicans biofilm | C. albicans biofilm persisters + clotrimazole, fluorescence viability; primary screen in compound mixtures of four per well | inhibition, % at 7.6 µM | 120,000 tested, 0.02% active;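 active means inhibition above 30.3% in the primary screen of four-compound pools, then above 30% when the compound was retested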;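 further: compounds exposed to preformed 24 h biofilms for 48 h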
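Incubation: 24 h biofilm formation, then 48 h compound exposure, 37 °C | Material: C. albicans biofilms | Buffer or medium: RPMI/MOPS medium, pH 7.0 | Measured by: 2-h Alamar Blue fluorescence, 535/590 nm excitation/emission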
Dynein cargo inh – dynein cargo transport inhibition; 3617.4 mouse cells, GR-EGFP nuclear translocation imaging; test concentration mostly 20 µM; stimulated with dexamethasone, 1 µM; hits give low values; z-score, hits read low; 220,000 tested, 0.47% active; AID 1381;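 active means plate z-score of nuclear minus cytoplasmic receptor signal below a set negative limit, without overly bright fluorescence or cell loss, cut at about -3.5 in these data, passing the limit was not always enough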;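 further: z-score of nuclear minus cytoplasmic ring GR-EGFP intensity difference per well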
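Buffer or medium – tet-free medium with charcoal-stripped serum · Signal – automated 10x imaging of fixed Hoechst-stained cells · Also added – dexamethasone agonist, 1.0 µM final, for 30 min · Incubation – induction 48 h, compound 1 h, agonist 30 min · Read-out – GR-EGFP nuclear translocation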
Hits are given with their value; i = inactive; nt = no result given.

SMILES	S1P3 antagonist	S1P4 ag	S1P4 antagonist	Tb hexokinase	Calb biofilm kill	Dynein cargo inh
COc1ccc(OC)c(S(=O)(=O)NCCO)c1	i	i	i	i	nt	i
C=CCn1c(SC(C)C#N)nc2sc(CC)cc2c1=O (stereo not given)	i	i	i	i	i	i
O=[N+]([O-])c1ccc(O)c2ncccc12	i	i	i	i	32	i
CN1CCN(C(=O)CN(Cc2ccccc2)S(C)(=O)=O)CC1	nt	i	i	i	nt	i
CNC(=S)N/N=C/c1c(C)nn(-c2ccccc2)c1Cl	nt	i	i	i	nt	i
CCOC(=O)c1ccccc1NC(=O)Cn1c(-c2nonc2N)nc2ccccc21	56	i	i	i	nt	i
O=C(Cn1c(=O)oc2cccnc21)Nc1ccccc1Oc1ccc(Cl)cc1Cl	i	i	i	i	i	i
N#C/C(=C/c1ccc(Br)o1)C(N)=S	i	i	i	i	i	-4.1
COc1cccc(CN(Cc2ccco2)C(c2ccc(F)cc2)c2nnnn2C(C)(C)C)c1 (stereo not given)	64	i	i	i	nt	i
O=C(Nc1nc2ccccc2n1CCN1CCCC1)c1ccc(Cl)cc1	i	i	i	i	nt	i
Nc1ccc2c(c1)Cc1cc([N+](=O)[O-])ccc1-2	52	i	i	i	i	i
COc1ccc(CCNC(=O)[C@@H](NC(=O)c2ccccc2F)C(C)C)cc1OC	i	i	i	i	i	i
CC(=O)c1ccc(N2CCN(C(=O)c3ccc4c(Cl)c5c(nc4c3)CCCC5)CC2)cc1	i	i	i	i	i	-3.6
Cc1ccccc1NC(=O)CCn1c(=O)oc2ccccc21	i	i	i	i	nt	i
Cc1cc(C(=O)N2CCN(S(=O)(=O)c3ccccc3F)CC2)c(C)o1	i	i	i	i	i	i
Cc1ccc(C)c(C(=O)CN2C(=O)CCC2=O)c1	75	i	i	i	nt	i
Cc1cc(-c2nnc(CCC(=O)N3CCN(Cc4cccc(F)c4)CC3)o2)c(C)o1	i	i	i	i	i	i
CCOC(=O)c1cc2c(=O)n3ccccc3nc2n(CC2CCCO2)c1=NC(C)=O (stereo not given)	nt	18	i	i	nt	i
CN(C)C(=O)c1cn(-c2ccccc2)nc1-c1cccs1	nt	i	i	i	nt	i
CC(C)=CC1C(C(=O)Nc2ccc(Br)cn2)C1(C)C (stereo not given)	71	i	i	i	nt	i
O=c1[nH]cnc2sc3c(c12)CCC3	i	i	i	i	i	i
Cc1c(C(=O)OCCOC(C)C)[nH]c2c1C(=O)CC(c1ccco1)C2 (stereo not given)	54	i	i	i	nt	i
CN(c1nnc(N)s1)C1CCCCC1	95	i	i	i	i	i
Nc1ccn([C@@H]2O[C@H](CO)[C@@H](O)[C@@H]2O)c(=O)n1	i	12	i	i	i	i
CC(=O)Oc1ccc2c(c1)Oc1cc(OC(C)=O)ccc1C21OC(=O)c2ccccc21	i	i	i	i	i	-4.7
SMILES	S1P3 antagonist	S1P4 ag	S1P4 antagonist	Tb hexokinase	Calb biofilm kill	Dynein cargo inh
CC1=CC(=O)c2c(O)ccc(O)c2C1=O	i	i	i	i	i	-3.9
COc1cc([C@@H]2c3cc4c(cc3[C@@H](O)[C@@H](CO)[C@@H]2CO)OCO4)cc(OC)c1O[Si](C)(C)C(C)(C)C	nt	nt	nt	i	i	i
O=C1NN(c2ccc(F)cc2)C(=O)/C1=C\C=C\c1ccco1	i	i	i	i	i	i
CN1Cc2c(N3CCOCC3)nc3sc(C#N)c(N)c3c2CC1(C)C	i	i	i	i	i	i
O=[N+]([O-])c1cc(-c2ncccn2)c([N+](=O)[O-])s1	i	i	i	i	i	-3.9
Cc1ccc(/C=C/C(=O)O)cc1S(=O)(=O)NCCCO	nt	i	i	i	nt	i
C=C1C(=O)O[C@@H]2C[C@@H](C)[C@@H]3C=CC(=O)[C@@]3(C)[C@@H](OC(C)=O)[C@H]12	nt	nt	nt	i	i	-3.6
Cc1ccc(C(=O)N2CCN(c3ccc([N+](=O)[O-])cc3-n3cccc3)CC2)cc1	i	i	i	i	i	i
CCCCSc1nnc(-c2c[nH]c3ccccc23)n1C	101	i	i	i	nt	i
Cc1cc(C)c(C(N)=O)c(Nc2cccc(Cl)c2C)n1	55	i	i	i	nt	i
O=C1c2oc3ccc(Br)cc3c(=O)c2C(c2cccnc2)N1Cc1ccco1 (stereo not given)	95	nt	nt	nt	nt	nt
CC(=O)Nc1cccc(NC(=O)CSc2nnnn2C)c1	70	i	i	i	nt	i
COC(=O)[C@@H]1C[C@]2(OC(=O)c3ccccc3)C=CC(=O)C[C@@H]2N1C(=O)OCc1ccccc1	i	i	i	i	i	-6.5
CN1CCN(c2nc(-c3ccccc3)c3cc(Cl)ccc3n2)CC1	i	i	i	i	nt	i
Cc1cc(O)ccc1C1(c2ccc(O)cc2C)OC(=O)c2ccccc21	nt	i	i	i	i	i
Cc1cccc(Nc2ncnc(N)c2[N+](=O)[O-])n1	i	i	i	i	i	i
CCCNc1nc2c(c(=O)n(C)c(=O)n2C)n1Cc1ccc(F)cc1	85	i	i	i	nt	i
COC(=O)[C@@]1(Cc2ccc(OC)cc2)[C@@H]2C(=CC(=O)[C@H]2CC(=O)C(=O)N(C)C)CN1C(=O)c1ccccc1	i	i	i	i	i	-4.8
COc1ccccc1CCNC(=O)CSc1nnc2ccc(-c3ccncc3)nn12	i	i	i	i	i	i
CCN(CC)C(=O)/C(=C/c1cccc([N+](=O)[O-])c1)NC(=O)c1ccco1	i	i	i	i	i	i
CCN(CC)c1ccc(NC2=C(Cl)C(=O)c3ccccc3C2=O)cc1	i	i	i	i	i	-4.4
O=C(Cn1ncc(Cl)c(Cl)c1=O)NCC1CCCCC1	i	i	i	i	i	-6.2
CCCCOC(=O)c1[nH]c2c(c1C)C(=O)CC(c1cc(OC)c(OC)c(OC)c1)C2 (stereo not given)	52	i	i	i	nt	i
COc1ccc2o/c(=N\O)c(C(=O)Nc3ccccc3OC)cc2c1	nt	i	i	i	nt	-4.2
O=S(=O)(Cc1ccccc1)NCc1ccccn1	103	i	i	i	nt	i
SMILES	S1P3 antagonist	S1P4 ag	S1P4 antagonist	Tb hexokinase	Calb biofilm kill	Dynein cargo inh
Cc1cc(CNC(=O)c2cccnc2Cl)c2ccccc2n1	i	i	i	i	i	i
CC1=NN(c2ccccc2)C(=O)/C1=C\c1sccc1C	i	i	i	i	i	i
CC1=NN(c2cccc(C(=O)O)c2)C(=O)/C1=C\C=C\c1ccco1	nt	i	i	i	i	-4.6
N#CC(C#N)=C1C=CC=CN1/C(=C\c1ccccc1Cl)C(=O)c1ccccc1	i	i	i	i	i	-4.1
Cc1cc(NC(=O)C2C3C(=O)N(Cc4ccc(Cl)cc4)C(C(=O)NC4CCCCC4)C34C=CC2(C)O4)no1 (stereo not given)	nt	i	i	i	nt	i
COc1ccc(OC)c(N=c2ssnc2Cl)c1	nt	i	i	i	nt	-4.7
CC(C)(C)n1nnnc1C(c1cccnc1)N(Cc1ccccc1)Cc1ccco1 (stereo not given)	nt	i	i	i	nt	i
COc1ccc2[nH]c3c4c(ccc3c2c1)C(=O)C=CC4=O	i	i	i	i	i	-5.2
